Screening results (PubChem)
procasp3 activ: procaspase-3 (human) activation. P42574. recombinant procaspase-3 D3A, Ac-DEVD-pNA absorbance 405 nm. activation, % at 8.5 µM. 330,000 tested, 0.11% active;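 active means activation above the mean of all tested compounds plus 3 SD, cut at about 21% in these data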;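 further: 0% = DMSO alone and 100% = DMSO wells spiked with extra 5 µM PC-3 D3A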
Target sequence (P42574 whole entry D9A/D28A/D175A): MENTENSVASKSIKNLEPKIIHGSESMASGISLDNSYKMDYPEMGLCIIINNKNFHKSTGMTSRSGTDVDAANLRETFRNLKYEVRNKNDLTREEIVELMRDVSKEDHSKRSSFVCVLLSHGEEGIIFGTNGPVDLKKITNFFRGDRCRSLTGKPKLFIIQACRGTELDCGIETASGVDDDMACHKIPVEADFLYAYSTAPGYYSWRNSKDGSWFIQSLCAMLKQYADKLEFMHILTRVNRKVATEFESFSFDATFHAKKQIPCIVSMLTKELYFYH
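assay system = Procaspase-3 D3A mutant | signal = absorbance at 405 nm, 0 and 120 min | times = 1 h preincubation plus 2 h reaction at 25 °C | repeats = single replicate | read-out = % activation between DMSO and enzyme-spiked controls | medium = Zinc-free HEPES saline buffer with Triton X-100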
PREPL inhibitor: human PREPL enzyme inhibition | 320,000 tested, 0.68% active | Q4J6C6 | recombinant PREPL, fluorescence polarization activity-based probe | AID 2751 | inhibition, % at 5.96 µM; in the data active means inhibition above about 43%;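 further: 0% = enzyme with DMSO and 100% = wells lacking enzyme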
LYPLA2 counter: counter-screen for PME1 inhibitors: inhibitors of human LYPLA2; O95372; recombinant LYPLA2, FP-Rh probe fluorescence polarization; inhibition, % at 5.9 µM; 320,000 tested, 0.38% active; AID 2177;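 active means inhibition above the screen-wide mean plus 3 SD, limit set per campaign, cut at about 26% in these data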;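 further: 0% = LYPLA2 with DMSO and 100% = wells lacking LYPLA2 enzyme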
LYPLA1 inh: LYPLA1 (human) inhibition in PME1 counter-screen | O75608 | recombinant LYPLA1, FP-Rh probe fluorescence polarization | inhibition, % at 5.9 µM | 320,000 tested, 0.16% active;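 active means inhibition above the mean of all tested compounds plus 3 SD, set per campaign, cut at about 14% in these data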;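 further: inhibitors block serine hydrolase probe labeling of LYPLA1 so polarization falls; 0% = enzyme with DMSO and 100% = wells lacking LYPLA1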
proCasp7 act: counter-screen for procaspase-3 activators: activators of human procaspase-7. activation, % at 8.5 µM. recombinant procaspase-7, Ac-DEVD-pNA absorbance 405 nm; D23A/D198A/D206A triple mutant, cannot self-cleave; scale: DMSO 0, 5 µM enzyme 100. AID 463210. 330,000 tested, 0.093% active. P55210;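 active means percent activation above the screen-wide mean plus 3 SD, cut at about 25% in these data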
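System: Procaspase-7 triple mutant (PC-7 D3A); measure: % activation from two-timepoint absorbance difference, scaled to controls; times: 1 h compound preincubation, 2 h substrate cleavage, 25 °C; also added: Ac-DEVD-pNA substrate, 400 µM as added; measured by: Epi-absorbance of released pNA at 405 nm, two timepoints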
LYPLA2 confirm: LYPLA2 (human) inhibition, confirmation counter-screen. shares compounds with LYPLA2 counter. recombinant LYPLA2, FP-Rh probe fluorescence polarization. inhibition, % at 5.9 µM. 1,100 tested, 72% active;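 active means mean inhibition across replicates above the hit cutoff set in the primary screen, cut at about 26% in these data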;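 further: blocked labeling of the enzyme by serine hydrolase FP-Rh probe lowers polarization; 0% = enzyme with DMSO and 100% = wells lacking LYPLA2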
LYPLA2 ABPP: LYPLA2 (human) inhibition, late stage results | rhLYPLA2 in mouse brain proteome, gel ABPP FP-Rh | shares compounds with LYPLA2 counter | AID 652029 | inhibition, % at 20 µM | 150 tested, 30% active;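 active means inhibition of LYPLA2 enzyme probe labeling above about 50%, limit read from the data; inactive means inhibition below that limit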;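 further: loss of FP-Rh probe labeling of the LYPLA2 gel band measured as band density; 0% = DMSO only control band and 100% = blank gel background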
* = called active by the depositor; . = not tested or not shown. Only some compounds are listed: those with a hit (about 1.1% of all), similar ones and a draw of the others.

SMILES	procasp3 activ	PREPL inhibitor	LYPLA2 counter	LYPLA1 inh	proCasp7 act	LYPLA2 confirm	others
CCN(C(=O)COC(=O)CNC(=O)c1ccc(F)cc1)C1CCS(=O)(=O)C1 (stereo not drawn)	2	1	-3	-1	-12	.
N#Cc1c(N)c(C#N)c(-c2ccc3c(c2)OCO3)c2c1CCCC2	5	16	2	4	2	.
COCCn1c(-c2ccccc2)csc1=Nc1cccnc1	-12	0	3	2	-14	.
O=C(c1ccc(N2CCN(C(=O)c3cccc(F)c3)CC2)cc1)c1cccc(F)c1	3	16	43*	6	15	29*
Nc1c(C(=O)NCCN2CCOCC2)c2nc3ccccc3nc2n1CCc1ccccc1	6	37	3	5	1	.
CC12CCC(c3c(C(=O)N4CCOCC4)nn(-c4ccccc4)c31)C2(C)C (stereo not drawn)	9	6	28*	7	1	-3
CCCCn1c(CN2CCN(c3cccc(Cl)c3)CC2)nc2c1c(=O)[nH]c(=O)n2C	4	26	2	-1	0	.
COCCNC(=O)/C(C#N)=c1\s/c(=C\c2ccccc2OC(F)F)c(=O)n1Cc1ccccc1	-2	4	-4	5	-2	.
COc1ccccc1NC(=O)NCCN1CCN(c2cccc(Cl)c2)CC1	-1	-9	43*	6	8	32*
COc1ccc(N2CCN(C(=O)Cc3ccc(-n4c(=O)[nH]c5ccccc5c4=O)cc3)CC2)cc1	2	17	57*	10	0	51*	LYPLA2 ABPP=28
Cn1c(=O)c2c(ncn2CC(=O)N/N=C/C(Br)=C/c2ccccc2)n(C)c1=O	4	18	27*	-1	6	39*
COc1ccc(NC(=O)c2cc(F)c(F)cc2Cl)cc1Cl	7	1	28*	3	8	20
CCOC(=O)c1c(C)[nH]c(C)c1S(=O)(=O)NCCN1CCN(c2cc(Cl)ccc2C)CC1	5	9	-3	-1	0	.
COc1ccc(N2CCN(CCC(=O)c3ccc4ccccc4c3)CC2)cc1	-28	23	29*	8	-38	27*
CCC(Sc1nc2ncccc2[nH]1)C(=O)N1CCOCC1 (stereo not drawn)	-7	0	-3	1	10	.
CC(C)(C)C(=O)Nc1ccc(C(=O)CSc2nnc(C3CC3)n2C2CC2)cc1	-1	-1	-1	1	-10	.
CCCC(=O)c1ccc(N2CCN(C(=O)c3ccc(Br)cc3)CC2)c(F)c1	8	1	39*	3	4	70*	LYPLA2 ABPP=8
Oc1ccc(CNc2ccccc2F)c2cccnc12	-4	1	-2	-2	-10	.
Cc1ccc(N2C(=O)C3C(C(=O)c4ccccc4)=NN(c4ccccc4)C3C2=O)cc1 (stereo not drawn)	7	-9	-3	-3	18	.
CCCc1nn(C)c2c1C(c1cccnc1)C(C#N)=C(N)O2 (stereo not drawn)	-2	-1	29*	2	-4	-1
O=[N+]([O-])c1c(Nc2cccc(O)c2)cc(Cl)c2nonc12	-3	17	47*	0	-11	51*
Cc1cc(C(=O)OCC(=O)c2cccs2)c2ccccc2n1	7	7	31*	-2	5	43*
Cc1ccc(NS(=O)(=O)c2cc(NC(=O)c3ccc4c(c3)NC(=O)CS4)ccc2C)c(C)c1	-16	-27	-144	-70	-11	.
COc1cc(-c2c(C#N)c(N)nc(SCc3ccncc3)c2C#N)cc(OC)c1OC	2	12	35*	3	3	29*
CN1CCc2c(sc3c2C(=O)NC(c2ccco2)N3)C1 (stereo not drawn)	-12	0	-2	-1	-14	.
COc1ccccc1N1CCN(C2CCN(S(=O)(=O)c3ccc(NC(C)=O)cc3)CC2)CC1	-2	3	-2	-1	0	.
CN(Cc1c(F)cccc1Cl)C(=O)c1cnc2ccccc2n1	10	-8	1	1	-3	.
